Compounds with a hit are over-represented: about 4% of the library has one in this group of screens.
MT stabilizer: microtubule stabilizers in HeLa cells; HeLa tubulin immunostaining HCS, 24 h; share of cells brighter than vehicle mean+2SD; % tubulin-high responders, % at 10 µM; 200,000 compounds, 0.83% hits; AID 2205;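 active = plate Z-score above 3 for both tubulin-high and condensed-nucleus cell shares, with cell loss under 80%, at 10 µM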;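 note: anti alpha tubulin signal scored within the nucleus-defined area of each cell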
WT yeast gro inh: growth inhibition of WT yeast, mitochondrial fusion screen | mitochondrial fusion phenotypic screen, WT strain | inhibition, % at 10 µM | 190,000 compounds, 2.1% hits; in the data active = inhibition above about 58%; tested in S. cerevisiae
KCC2 mod: KCC2 (human) Cl- transport modulation; 190,000 compounds, 2.2% hits; B-score of Tl+ flux slope (higher = more flux/activation; lower = inhibition) at 10 µM; Q9H2X9; KCC2 cells, thallium flux FluoZin-2 fluorescence;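 active = thallium flux slope and its plate-corrected score both differing from the plate sample mean at a set confidence after two filtering rounds, in either direction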;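 note: slope of fluorescence scaled to starting intensity during 10 to 20 s after thallium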
b-catenin transl: alters nuclear translocation of beta-catenin in HeLa cells; immunofluorescence imaging; nuclear translocation activity, % at 5 µM; 190,000 compounds, 0.3% hits; AID 1665;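 active = nuclear translocation activity above 50% at 5 µM, with a well cell count of 50 or more; inconclusive = wells under 50 cells across six images, flagged as toxic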;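 note: per-cell ratio of nuclear to cytoplasmic median beta-catenin stain intensity; plate controls were DMSO negative control for no effect and GSK-3 inhibitor IX positive control for full effect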
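Assay system: human HeLa cells, native beta-catenin; doses: 5 µM primary, 0.02–20 µM confirmation; incubation: compound treatment 24 h, 37°C, 5% CO2; technique: fluorescence imaging of beta-catenin antibody stain plus DAPI; measure: % activation, nuclear-to-cytoplasmic median beta-catenin signal ratio per cell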
Pf gamet viab: kills late stage P. falciparum gametocytes; inhibition, % at 10.9 µM; AID 743093; P. falciparum stage V gametocytes, ATP luminescence, 24 h; 150,000 compounds, 0.065% hits;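 active = inhibition above the mean plus 3 SD of compounds within the control limits, set per campaign, cut at about 38% in these data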;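 note: 0% = DMSO wells and 100% = medium only without gametocytes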
KCC2 sec1: KCC2 (human) modulation, secondary assay; shares compounds with KCC2 mod; HEK293-KCC2, thallium flux, FluoZin2 fluorescence; stronger effect = higher value; normalised thallium flux (F/F0 slope) at 10 µM; 3,700 compounds, 15% hits; AID 1713;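 active = thallium flux slope above the same plate's solvent-only control mean plus 3 SD; inconclusive = the two replicate wells disagree; inactive = no significant difference from solvent-only control wells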
KCC2 bumet counter: thallium flux persisting under bumetanide in KCC2 cells, counter-screen secondary assay | HEK293-KCC2 + bumetanide/ouabain, thallium flux FluoZin2; stronger effect = higher value | normalized thallium flux at 10 µM | shares compounds with KCC2 mod | 3,700 compounds, 49% hits | AID 1714;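 active = thallium entry rate above the same plate's blocked-transporter control wells by more than 3 SD; inconclusive = the two repeat wells disagree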;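 note: raw slope of fluorescence over initial fluorescence between 10 and 20 s after thallium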
KCC2 sec2: confirmation of human KCC2 transport modulators | normalized thallium flux at 10 µM | AID 1715 | HEK293-KCC2, thallium flux FluoZin2 fluorescence; actives lie on both sides; F/F0 rise rate, 10–20 s post-thallium | shares compounds with KCC2 mod | 3,700 compounds, 23% hits;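 active = thallium flux slope more than 3 SD above or below the plate's solvent-only control mean, mostly below; inconclusive = the two repeat wells disagreed; inactive = no significant shift from solvent-only controls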;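 note: raw slope with 0.1% DMSO as baseline and bumetanide as block control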
HEK293 Tl flux: counter-screen for KCC2 modulators: effect in parental HEK293 cells; thallium flux FluoZin2, ouabain; baseline-ratio fluorescence slope, 10–20 s after thallium; 3,700 compounds, 46% hits; shares compounds with KCC2 mod; thallium flux rate (normalised fluorescence) at 10 µM;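 active = thallium flux rate significantly above the same plate's solvent-only control wells, beyond their mean plus 3 SD; inconclusive = the two replicate wells gave conflicting results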
KCC2 ouabain: KCC2 (human) modulation, ouabain retest; shares compounds with KCC2 mod; HEK293-KCC2, thallium flux FluoZin2 fluorescence; bidirectional: low = inhibitor, high = activator; raw Tl+ flux slope (below DMSO = inhibition, above = activation) at 10 µM; 3,700 compounds, 48% hits;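 active = thallium flux slope beyond 3 SD from same-plate DMSO control mean in most replicates, usually higher, sometimes lower; inconclusive = repeat tests gave conflicting results; inactive = no significant difference from controls in most replicates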;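 note: slope of initial-normalized fluorescence between seconds 10 and 20 after thallium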
HEK293 Tl flux2: parental HEK flux effect, counter-screen 2; shares compounds with KCC2 mod; HEK293 parental, thallium flux FluoZin-2 fluorescence slope; thallium flux slope at 10 µM; 3,700 compounds, 33% hits;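 active = thallium flux slope above the same plate's solvent-control mean plus 3 SD in both duplicate wells; inconclusive = duplicate wells that disagreed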;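 note: run without ouabain in cells lacking the KCC2 cotransporter; slope of fluorescence scaled to its starting value between 10 and 20 s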
The depositor's hits bear a star; u = inconclusive; x = not tested or not shown.

SMILES	MT stabilizer	WT yeast gro inh	KCC2 mod	b-catenin transl	Pf gamet viab	KCC2 sec1	KCC2 bumet counter	KCC2 sec2	HEK293 Tl flux	KCC2 ouabain	HEK293 Tl flux2
CN(C)c1cccc(C(=O)Nc2cccc(F)c2)c1	1.9	13.7	-0.282	0.0	x	x	x	x	x	x	x
Cc1nc(C(=O)NNC(=O)c2ccc(C(F)(F)F)cc2)cs1	x	x	5.09*	-0.9	10.1	0.0092	0.0199*	0.029	0.0104*	u	u
Cc1onc(C(=O)Nc2c(C)n(C)n(-c3ccccc3)c2=O)c1[N+](=O)[O-]	x	x	1.16	-1.9	7.4	x	x	x	x	x	x
CC1=C(/C=C/C(C)=N\NC(=O)c2ccncc2)C(C)(C)CCC1	2.4	3.7	14.8*	3.9	-12.7	0.00502	0.0321*	u	0.0235*	0.033*	0.0261*
COc1cc(NS(=O)(=O)c2cc(C)ccc2OC)c(OC)cc1Cl	2.5	10.7	x	-1.8	x	x	x	x	x	x	x
S=c1[nH]nc(COc2ccccc2)n1/N=C/C=C/c1ccco1	x	x	16.2*	0.5	-21.1	0.0072	0.0498*	0.0273	0.0118*	0.0282*	u
COC(=O)c1c(NS(C)(=O)=O)sc2c1CCCC2	3.6	0.3	1.09	x	-12.6	x	x	x	x	x	x
CCCNC(=O)c1c(CSc2ccc(Cl)cc2)noc1C(=O)NCc1ccccc1	x	x	x	x	4.4	x	x	x	x	x	x
CCCCCC(=O)NNC(=O)c1c(O)c2ccccc2n(CC)c1=O	3.2	-14.3	3.46*	0.7	x	0.00621	0.0138*	0.0333	0.0127*	u	0.0154*
Cc1ccnc(NC(=S)NC(=O)c2cncc(Br)c2)c1	3.6	4.8	8.47*	-0.9	1.2	0.00679	0.0186*	0.0315	0.0152*	u	0.014*
Cc1nn2c(nc(N3CCCCC3)c3ccccc32)c1C=O	2.6	22.7	-1.48	-2.7	0.5	x	x	x	x	x	x
Cc1nc(NC(=S)NC(=O)c2cccs2)ccc1Br	5.7	22.2	36.1*	x	-11.2	0.0139*	0.115*	0.0341	0.0381*	0.0416*	0.0123*
S=c1nc(-c2ccc(Br)cc2)[nH]c2ccccc12	x	x	93.2*	-0.9	-1.6	0.0469*	0.13*	0.0782*	0.121*	0.113*	0.0917*
O=c1ccc(Cc2ccccn2)n[nH]1	1.3	-18.8	2.42*	-8.8	x	0.00979	0.00631	0.0355	0.00798	0.0216	0.0109
COc1ccc(/C(C)=N/OC/C(O)=C(\C#N)c2nc3ccccc3[nH]2)c(OC)c1	1.9	-14.4	-0.173	-3.2	14.5	x	x	x	x	x	x
COc1ccccc1-n1cc(-c2ccc([N+](=O)[O-])cc2)[nH]c1=S	x	x	0.0428	3.8	17.1	x	x	x	x	x	x
COc1ccc(-c2oc3ccccc3c(=O)c2OCC(=O)O)cc1	3.3	7.2	-0.0998	7.3	x	x	x	x	x	x	x
COc1ccccc1NC(=O)C1CC(C(C)C)OC1=O (stereo not given)	x	x	x	x	10.9	x	x	x	x	x	x
Cc1sc2ncnc(SCC(=O)NCC(C)C)c2c1C	1.4	17.8	1.85	-2.8	-4.5	x	x	x	x	x	x
CCc1ccc(-n2c(SCC(=O)c3ccc4c(c3)NC(=O)CO4)nc3ccccc3c2=O)cc1	5.6	2.7	2.91*	1.1	-5.8	0.00942	0.0116*	0.0305	0.00862*	u	0.00937
CC(C)/C=C1\CC/C(=C\c2cccnc2)C1=O	3.6	-2.4	-4.12*	0.1	-16.1	0.00903	0.00536	0.033	0.00402	0.0183	0.0106
CCN(CC)Cc1cc(NC2=NS(=O)(=O)c3ccccc32)ccc1OC(=O)c1ccccc1	1.7	-10.4	1.1	-3.0	6.9	x	x	x	x	x	x
CC1CCN(c2nc3ccccc3nc2C(C#N)C(=O)OC2CCCCC2)CC1 (stereo not given)	5.3	x	0.776	-0.4	x	x	x	x	x	x	x
Cc1cc(C)c2cc3c(N)c(C(=O)N4CCOCC4)sc3nc2c1	4.2	7.4	-0.787	0.5	7.2	x	x	x	x	x	x
Cc1nn(-c2ccccc2)nc1C(=O)NNC(=O)c1cccc2ccccc12	x	x	68.9*	0.1	-1.9	0.0238*	0.154*	0.0372	0.0746*	0.0996*	0.0243*
SMILES	MT stabilizer	WT yeast gro inh	KCC2 mod	b-catenin transl	Pf gamet viab	KCC2 sec1	KCC2 bumet counter	KCC2 sec2	HEK293 Tl flux	KCC2 ouabain	HEK293 Tl flux2
COc1ccc(/C=C2/S/C(=N/S(=O)(=O)Cc3ccccc3)NC2=O)cc1OC	x	x	-5.37	0.0	1.6	x	x	x	x	x	x
O=c1cc(-c2ccccc2)[nH]n1-c1nc2ccccc2s1	2.2	-13.9	14.1*	-4.4	-10.2	0.0082	0.0367*	u	0.025*	0.0402*	0.0166*
COc1cc(C(=O)NCCc2ccc(S(=O)(=O)N3CCCC3)cc2)cc(OC)c1OC	0.6	-15.9	-0.319	-5.6	3.8	x	x	x	x	x	x
Cc1ccc(Cn2ncc3c(N4CCN(c5ccc(C)cc5)CC4)ncnc32)cc1	4.0	2.4	x	-7.9	x	x	x	x	x	x	x
O=C(CN1CCN(c2ccccc2F)CC1)c1c[nH]c2ccc(F)cc12	1.6	-2.3	-3.99*	-0.1	13.1	0.00728	0.0108*	0.0313	u	0.0176*	0.0101
Cc1cc(=O)n(Cc2ccc(OC(C)C)cc2)c(=S)[nH]1	1.1	-8.9	x	0.2	-4.2	u	0.0153*	0.0318	0.0161*	u	0.012
O=C(O)C(=O)/C(=C\c1cccc(Cl)c1)c1ccc2ccccc2n1	2.8	22.4	11.2*	-2.8	-4.9	0.00622	0.0224*	0.033	0.0228*	u	0.0159*
COc1cccc(OCC(=O)NNC(=S)Nc2ccc(Cl)cc2Cl)c1	1.7	9.2	5.54*	2.8	7.9	0.00738	0.0148*	0.0282	0.0139*	u	0.0139*
COCCn1c(-c2ccco2)csc1=Nc1cccnc1	1.8	12.2	0.553	-1.5	x	x	x	x	x	x	x
Cc1nn(-c2ccccc2)nc1C(=O)NNC(=O)c1ccc(C(F)(F)F)cc1	x	x	21.6*	0.0	-3.1	0.0227*	0.0973*	0.0345	0.0352*	0.0551*	0.0168*
O=C(NCc1cccnc1)c1ccc(COc2ccccc2Br)o1	5.7	-20.6	-4.68*	-0.9	-41.7	0.00946	0.00562	0.0292*	0.00434	0.0145*	0.0122
CCOc1ccc(NC(=S)N2CCCN(Cc3cc(C)ccc3C)C2)cc1	3.7	6.2	0.774	-0.9	-32.3	x	x	x	x	x	x
Cc1ccc(-n2c(=S)[nH]c3c(oc4ccccc43)c2=O)cc1C	5.7	4.4	5.69*	-1.9	5.2	0.0171*	0.0398*	0.0297	0.0176*	0.0293*	0.0123*
O=C(O)CNc1nc(-c2ccccc2)nc2c1oc1ccccc12	x	x	x	0.5	11.7	0.00656	0.00532	0.0288	0.00775	0.0185	0.0103

Source: PubChem BioAssay
